Fewer inactive variants are shown than the library holds.

The results in this text go back to the RNAGym collection of RNA variant scans (doi:10.1126/science.aae0568).

To fix the notation:
B1: tRNA (parent)
chain: GUUCCGUUGGCGUAAUGGUAACGCGUCUCCCUCCUAAGGAGAAGACUGCGGGUUCGAGUCCCGUACGGAACG

This series covers variants of B1. In words: yeast fitness relative to wild type (ratio to wild type); higher = fitter; tRNA-Arg(CCU), competitive growth, 37 C, YPD. Summed up: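 Variants of the tRNA-Arg(CCU) gene were chemically synthesised with a 3% per-site mutation rate across 69 sites and placed at the native genomic locus in Saccharomyces cerevisiae. Six parallel replicates of the pooled strains were competed in YPD at 37°C for 24 hours, and gene amplicons from the start and end populations were read by 100-nucleotide paired-end sequencing. Darwinian fitness relative to wild type was derived from changes in genotype frequencies. Genotypes required ≥ 100 starting reads, and estimates < 0.5 were set to 0.5.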
For the variant GUUCCGUUGGAGUAAUGGAAACGCGUCUCCCUCCUAAGGAGUAGCCUGCGGGUUUGAGUCCCGUACGGCACG [C11A U19A A42U A45C C55U A69C], the yeast fitness came out at 0.538.

Consider GUUCCGUUGGAGUAAUGGUAACGCGUCGCCCUACUAAGGAGCAGACUGCGGGUUCGAGUCCCGUACGGAACG [C11A U28G C33A A42C], for which the yeast fitness was no more than 0.5.

Regarding GUUCCGUUGGAGUAAUGGUAACACGUCUCCCUCCUAAGGAGAAGACUGCGGGUUCGAGUCCCCUACGGAACG [C11A G23A G63C], the yeast fitness stood at 0.551. Regarding GUUCCGUUGGAGUAAUGGUAACGCGUCUCCCUCCUAAGGAGAAGACUGCGGGAUCGAGUCCGGUACGGAACG [C11A U53A C62G], the yeast fitness was no more than 0.5. The value for GUUCCGUUGGAGUAAUGGUAACGCGUCUCCCUCCUAAGGAGAAGACUGCGGCUUCGAGUCCCGUACAGAACG [C11A G52C G67A] was no more than 0.5; that for GUUCCGUUGGAGUAAUGGUAACGCGUCUCCCUCCUAAGGAGAAGACUGUGGGUUCGAGUCUCGUACGGAACG [C11A C49U C61U] was no more than 0.5; that for GUUCCGUUGGAGUAAUGGUAACGCGUCUCCGUCCUAAGGAGUAGACUGCGGGUUCGAGUCCCGUACAGAACG [C11A C31G A42U G67A] was no more than 0.5. Regarding GUUCCGUUGGAGUAAUGGUAACGCGUCUCUCUCCUAAGGAGAAGACUGAGGGUUCGAGUCCCGUACGGUACG [C11A C30U C49A A69U], the yeast fitness was no more than 0.5. GUUCCGUUGGAGUAAUGGUAACGCGUCUCCCUUCUAAGGAGAAGACUGUGGGUUCGAGUGCCGUACGGAACG [C11A C33U C49U C60G]: the yeast fitness was no more than 0.5. As for GUUCCGUUGGAGUAAUGGUAACGCGUCUCCCUCCUAAGGAGAAGACUGCGGGUUCGAGUCGCGUACGGAACG [C11A C61G], the yeast fitness was no more than 0.5. Consider GUUCCGUUGGAGUAAUGGUAACGCGUCUCCAUCCUAAUGAGAACACUGCGGGUUCGAGUCCCGUGCGGAACG [C11A C31A G38U G44C A65G], for which the yeast fitness is no more than 0.5. Turning to GUUCCGUUGGAGUAAUGGUAACGCGUCUCCACCCUAAGGAGAACACUGCGGGUUCGAGUCCCGUGCGGAACG [C11A C31A U32C G44C A65G], the yeast fitness was no more than 0.5.

GUUCCGUUGGAGUAAUGGUAACGCGUCUCCCUCCUAAGGAGAAGAGUGCGGGUUCGAGUCCCGUGCGGAACG [C11A C46G A65G]: the yeast fitness was no more than 0.5. On to GUUCCGUUGGAGUAACGCUAACGCGUCUCCCUCCCAAGGAGAAGCCUGCGGGUUCGCGUCCCGUACGCAACG [C11A U16C G18C U35C A45C A57C G68C], for which the yeast fitness is 0.515. In the case of GUUCCGUUGGAGAAAUGGUAACGCGUCUCCGUCCUAAGGAGAAGACUGCGGGUUCGAGUCCCGUCCGGAACG [C11A U13A C31G A65C], the yeast fitness is no more than 0.5. The value for GUUCCGUUGGAGUAAUGGUAACGCGUCUCCCUCCAAAGGAGAAGACUGCGGGUUCGAGUCUUGUAAGGAACG [C11A U35A C61U C62U C66A] was no more than 0.5. On to GUUCCGUUGGAGUAAUGGUAACGCGUCUCCCUCCUAAGGAGAAGAUUACGGGUUUGAGACCCGUACGGAACG [C11A C46U G48A C55U U59A], for which the yeast fitness is no more than 0.5.

As for GUUCCGUUGGGGUUAUGGAAACGCAUCUCCCUCUUAAGGAGAAGACUGCGGGUUCGAGUUCCGUACGAAACG [C11G A14U U19A G25A C34U C60U G68A], the yeast fitness is 0.517. GUUCCGUUGGAGUAAUGGUAACGCGUCUCCCUCCUAAGGAGAAGACUGCGGCUUCGAGUCCCGUAUGGCACG [C11A G52C C66U A69C]: the yeast fitness was no more than 0.5. In the case of GUUCCGUUGGAGUAAUGGUAACGCGUCUCCGUCCUAAGGAGUAGACUGCGGGUUCGAGUCCUGAACGGAACG [C11A C31G A42U C62U U64A], the yeast fitness is no more than 0.5. For the variant GUUCCGUUGGGGUGAUGGUAACGGGUCUCCCUCCUAAGGAGAAGACUGCGGGUUCGAGUCCCGUACCGAACG [C11G A14G C24G G67C], the yeast fitness is no more than 0.5. Regarding GUUCCGUUGGAGUAAUGGUAACGCGUCUCCCUCCUAAGGAGAAGACUGCGGGUUCGAGUCCUGUACGGAACG [C11A C62U], the yeast fitness was 0.616. As for GUUCCGUUGGAGUAAUGGUAACGCGUCUCCCUCCUAAGGAGAAGACUGCGGGUUCGAGUCCAGUACGGAACG [C11A C62A], the yeast fitness was no more than 0.5. Turning to GUUCCGUUGGAGUAAUGGGAACGCGUCUCCCUCCUGAGGAGAAGACUGCGGGUCCGAGUCCCGCACAGAACG [C11A U19G A36G U54C U64C G67A], the yeast fitness is no more than 0.5.

On to GUUCCGUUGGAGUAAUGGUAACGCGCCUGCUUCCUAAGGAGAAGACUACGGGUUCGAGUCCCGUACGGAACG [C11A U26C C29G C31U G48A], for which the yeast fitness is no more than 0.5. For GUUCCGUUGGAGUAAUGGUAACGCGCCUGCUUCCUAAGGAGAAGACUGCGGGUUCGAGUCCCGUACGGAACG [C11A U26C C29G C31U], the yeast fitness was 0.655. For GUUCCGUUGGAGUAAUGGUAACGCGUCUCUCUGCUAAGGAGAAGACUGCGGGUUCGAGUCCCGCACGGAACG [C11A C30U C33G U64C], the yeast fitness is no more than 0.5. On to GUUCCGUUGGGGUUAUGGUAACGCGUCUCCCUCCUAAGGAGAAGACUGCGGGUUCGAGGCCCGUACGGAACG [C11G A14U U59G], for which the yeast fitness was no more than 0.5. Turning to GUUCCGUUGGAGUAAUGGUAACGCGUCUCCCUCCUAAGGAGAAGACUGCGGGUUGGAGUCCCGUACGGAACG [C11A C55G], the yeast fitness was 0.535. With GUUCCGUUGGAGUAAUGGUAACGCGUCUCCCCCCUAAGGAGAAGACUGUGGGUUCGAGUCCCGUACGGAACG [C11A U32C C49U], the yeast fitness came to 0.606. With GUUCCGUUGGAGUAAUGGUAACGCGUCUCCCUCCUAAGGAGAAGACAGCGGGUUCGAGUCCCGUACGGACCG [C11A U47A A70C], the yeast fitness was no more than 0.5. Regarding GUUCCGUUGGAGUAAUGGUAACGCGUCUCCCUCCUAAGGAGAAGACUGCGAGUUCGAGUCCCGUAGGGAACG [C11A G51A C66G], the yeast fitness is no more than 0.5. On to GUUCCGUUGGAGAAAUGGUAACGCGUCUCCGUCCUAAGGAGAAGACUGCGGGUUUGAGUCCCGUACGGAACG [C11A U13A C31G C55U], for which the yeast fitness is no more than 0.5. The value for GUUCCGUUGGAGUAAUGGUAACGCCUCUUCCUCCUAAGGAGAAGACUGCGGGUUCGAGUCCCGUACGGAACG [C11A G25C C29U] was no more than 0.5. On to GUUCCGUUGGAGUAAUGGUAACGCGUCUCCGUCCUAAGGAGAAGACUGCGGGUUCGAGUCCCGUACGGAACG [C11A C31G], for which the yeast fitness was 0.592. As to GUUCCGUUGGAGUAAUGGGAACGCGUCUCCCUCCUGAGGAGAAGACUGCGGGUUCGAGUCCCGUAUGGAACG [C11A U19G A36G C66U], the yeast fitness is no more than 0.5. The value for GUUCCGUUGGAGUAAUGGUAACGCGUCUCCCUCCUAAGGAGAAGAUUGCGGGUUCGAGUCCCGCACGGAACG [C11A C46U U64C] was no more than 0.5; that for GUUCCGUUGGAGUAAUGGUAACGCGUCUCCCUACUAAGGGGAGGACUGCGGGUUCGAGUCCCGUACGGAACG [C11A C33A A40G A43G] was no more than 0.5.
